Laboratory results reported in ChEMBL document CHEMBL2321736 (ACS Med Chem Lett, 2013).
Converted amounts (≈) assume the structure as drawn.

Experiments:
[1] = Thermodynamic solubility of the compound at pH 7.4; assay type: physicochemical; conditions: buffer, read-out: Therm_solubility
Outline: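 Thermodynamic solubility measured at pH 7.4.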

[2] = Ratio of unbound drug level in brain to plasma in Sprague-Dawley rat at 0.5 mg/kg, iv; assay type: ADME, organism-based; design: dose 0.5 mg/kg, route intravenous; conditions: read-out: K(p,uu,brain)
Outline: (§1)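 Male Sprague−Dawley rats given 0.5 mg/kg iv in 60% NMP solution, n = 3. Brain/plasma value is the unbound brain to unbound plasma AUC ratio after this iv dose.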

[3] = Volume of distribution in Sprague-Dawley rat at 0.5 mg/kg, iv; assay type: ADME, organism-based; design: dose 0.5 mg/kg, route intravenous; conditions: in vivo; outline: as §1
[4] = Plasma clearance in Sprague-Dawley rat at 0.5 mg/kg, iv; assay type: ADME, organism-based; design: dose 0.5 mg/kg, route intravenous; outline: as §1
[5] = Oral bioavailability in beagle dog at 1 mg/kg; assay type: ADME, organism-based, Canis lupus familiaris; conditions: in vivo
Outline: (§2)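 Male Beagle dogs, n = 3. iv dose 0.5 mg/kg in 30% NMP solution; oral dose 1 mg/kg as aqueous suspension of 1% RC591 + 0.2% tween80.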

[6] = Plasma clearance in beagle dog at 0.5 mg/kg, iv and 1 mg/kg, po; assay type: ADME, organism-based, Canis lupus familiaris; outline: as §2

CNc1nc(Nc2cc(F)c(C(=O)N3CCOCC3)cc2OC)ncc1C(F)(F)F
solubility thermodynamic [1]: < 0.9 µg/mL

CNc1nc(Nc2cnn(CC(C)(C)O)c2C)ncc1C(F)(F)F
Kp uu [2]: 0.26 | Vd [3]: 0.88 L/kg | clearance [4]: 35 mL/min/kg

CNc1nc(Nc2cnn(CC(C)(C)O)c2Cl)ncc1C(F)(F)F
bioavailability [5]: 31% | clearance [6]: 22 mL/min/kg | Kp uu [2]: 0.37 | Vd [3]: 2.5 L/kg | clearance [4]: 21 mL/min/kg | solubility thermodynamic [1]: 20 µg/mL (≈ 54.8 µM)
